UPR XBP1 act – activators of adaptive arm of unfolded protein response (XBP1) | CHO-XBP1 luciferase reporter, IRE1-XBP1 UPR activation, luminescence; percent of tunicamycin response, DMSO as zero | activation, % at 20 µM | 330,000 tested, 0.33% active | AID 463104;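 active means versus positive control, 20 µM dose yields 30% or more activation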;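 further: 100% = tunicamycin at 10 µg/mL and 0% = DMSO only wells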
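Test system: CHO-XBP1 luciferase reporter cells | Buffer or medium: Serum-containing F12 medium, 10% FBS | Schedule: 6 h compound exposure at 37 °C, 5% CO2 | Detection: Steady-Glo luciferase glow luminescence, 10 min after reagent addition | Read-out basis: Activation, % of tunicamycin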
Beta cell apopt – blocks beta cell apoptosis. INS-1E cytokine-induced death, ATP luminescence, 48 h; percent of positive-control rescue, neutral wells zero. protection from apoptosis, % (test concentration not listed). 300,000 tested, 0.8% active. AID 435005;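 active means Every replicate reaches about 75%, or at least half do and their mean reaches it too, limit read from the data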;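 further: 0% = cytokine-treated negative control wells and 100% = positive control rescue; higher means more ATP so stronger rescue from cytokine killing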
SKKanGAS inh – blocks kanamycin growth of S. pyogenes SKKanGAS strain; AID 1662; 300,000 tested, 1.3% active; BacTiter-Glo, 6 h; inhibition, % at 7.5 µM;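 active means mean replicate score, as percent of positive control median, at least 50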;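 further: strain carries kanamycin resistance gene driven by streptokinase promoter and grows in 40 µg/ml kanamycin; loss of luminescence reflects streptokinase promoter inhibition or plain growth inhibition; 0% = median of DMSO wells and 100% = positive control at its reference dose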
Mdm2-MdmX inh – disrupts the human Mdm2-MdmX interaction. O15151+Q00987. SaOS-2 split-luciferase Mdm2/MdmX complementation, luminescence. inhibition, % at 8 µM. 330,000 tested, 3% active;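 active means inhibition of at least 50% at 8 µM in the primary screen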
Target sequence (O15151 whole entry, looked up): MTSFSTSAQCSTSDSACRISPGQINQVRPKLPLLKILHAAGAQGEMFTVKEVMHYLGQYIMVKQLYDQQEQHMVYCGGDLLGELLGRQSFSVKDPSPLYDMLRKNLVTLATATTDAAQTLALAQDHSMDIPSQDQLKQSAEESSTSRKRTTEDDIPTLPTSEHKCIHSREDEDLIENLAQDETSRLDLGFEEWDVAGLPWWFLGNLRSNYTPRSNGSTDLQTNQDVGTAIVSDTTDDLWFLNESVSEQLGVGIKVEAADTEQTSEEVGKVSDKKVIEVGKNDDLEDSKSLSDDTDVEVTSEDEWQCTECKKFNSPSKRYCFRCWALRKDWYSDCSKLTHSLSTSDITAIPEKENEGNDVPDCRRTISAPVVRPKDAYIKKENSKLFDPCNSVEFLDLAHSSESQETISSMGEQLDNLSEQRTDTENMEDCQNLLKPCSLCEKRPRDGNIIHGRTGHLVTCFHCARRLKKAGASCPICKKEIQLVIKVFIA
Target sequence (Q00987 whole entry, looked up): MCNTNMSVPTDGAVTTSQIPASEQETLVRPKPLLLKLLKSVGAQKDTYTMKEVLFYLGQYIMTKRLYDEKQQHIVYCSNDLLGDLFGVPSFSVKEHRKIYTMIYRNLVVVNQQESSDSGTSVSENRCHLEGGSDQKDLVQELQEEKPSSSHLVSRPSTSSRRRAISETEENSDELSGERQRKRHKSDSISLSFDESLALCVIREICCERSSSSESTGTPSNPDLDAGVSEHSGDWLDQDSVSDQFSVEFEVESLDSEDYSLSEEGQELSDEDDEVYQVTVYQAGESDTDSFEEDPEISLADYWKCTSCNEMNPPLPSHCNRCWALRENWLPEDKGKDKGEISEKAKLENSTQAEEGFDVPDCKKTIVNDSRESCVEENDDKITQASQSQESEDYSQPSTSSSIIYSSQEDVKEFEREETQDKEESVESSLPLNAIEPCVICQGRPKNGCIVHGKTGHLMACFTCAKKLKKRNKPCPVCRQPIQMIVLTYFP
UPR CHOP act – apoptotic UPR (CHOP) activation; activation, % at 10 µM; CHO-CHOP luciferase reporter, luminescence; percent of tunicamycin response over DMSO baseline; 330,000 tested, 0.34% active; AID 449763;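 active means at 10 µM dose, activation of 40% or more, normalized to positive control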;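 further: 100% = tunicamycin at 10 µg/mL and 0% = DMSO alone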
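assay system = CHO CHOP reporter cells | amount = 500 CHO-CHOP cells per well | buffer or medium = F12 with 10% FBS | incubation = 16-18 h cell attachment, then 6 h compound exposure, 37 °C | detection = luminescence read with Steady-Glo | read-out = percent activation relative to tunicamycin control | controls = tunicamycin high control, DMSO low control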
CSC inhib – cancer stem cell inhibition; cancer stem cell-like cells viability, luminescence; inhibition, % at 7.5 µM; 300,000 tested, 1.1% active; AID 2717; in the data active means inhibition above about 75%; tested in HMLE shEcad cells
An asterisk follows results filed as active; ? = inconclusive; / = no result given. Most compounds without a hit are left out; they make up all but 4.8% or so of the library.

SMILES	UPR XBP1 act	Beta cell apopt	SKKanGAS inh	Mdm2-MdmX inh	UPR CHOP act	CSC inhib
COc1ccc(-n2nc(C(=O)O)cc2-c2ccccc2)cc1	-4	4	1	13	2	-2
COc1ccc(C(C(=O)NC2CCCC2)N(C(=O)c2csnn2)C2CCCC2)cc1 (stereo not given)	0	3	-1	14	2	-7
O=C(N/C=N/OCc1ccc(Cl)cc1Cl)NOCc1ncc(C(F)(F)F)cc1Cl	-1	-18	25	2	3	124*
COc1cccc(NCc2cc(=O)oc3cc(-c4ccccc4)c(O)cc23)c1	0	3	110*	24	3	1
Cc1cc(C)c2c(-n3cccc3)c(C(=O)NNS(=O)(=O)c3ccc(Br)cc3)sc2n1	1	-2	59*	8	0	7
COCCC1CCCCN1C(=O)c1cc(COc2ccc(-n3cncn3)cc2)on1 (stereo not given)	-3	87*	-3	24	8	-13
CCCN(CC1CC1)c1nc(C)nc(Nc2c(Cl)cc(Cl)cc2Cl)c1Cl	-7	/	89*	41	0	86*
O=C(/C=C/c1ccc(F)cc1)NC(=S)NNC(=O)c1cnccn1	2	70*	109*	50	-1	52
N#Cc1ccc(-c2ccccc2)nc1SCC(=O)c1cc2ccccc2oc1=O	2	1	109*	6	2	20
O=c1cc(N2CCCCC2)c(-c2ccccc2)nn1Cc1ccc(Cl)cc1Cl	-4	9	105*	24	-2	83*
COc1ccc(C2CC(O)(c3ccccc3)Oc3cc(OC)cc(OC)c32)cc1 (stereo not given)	2	/	-3	9	0	/
CC(NC(=O)CCCCCNC(=O)N1CCn2c1nc1ccccc12)c1ccccc1 (stereo not given)	-2	5	6	12	0	6
COc1ccc(-n2c(-c3ccc(Cl)cc3)c[n+]3c2CCc2ccccc2-3)cc1	0	110*	-10	18	-2	-1
CCN(CC(=O)NCc1cccs1)C(=O)/C=C/c1cc(OC)c(OC)c(OC)c1	-1	/	/	-7	1	/
Cc1cc(NC(=O)CN2C(=O)NC(C)(c3ccc(Cl)cc3Cl)C2=O)no1 (stereo not given)	4	-2	/	-1	0	2
CCOc1cc(S(=O)(=O)Nc2ccc(CC)cc2)ccc1Cl	3	55	2	-7	0	123*
CC(C)c1nc(-c2ccccc2)c(-c2ccccc2)[nH]1	-1	88*	-2	7	0	-3
CC(=O)N1c2ccc(Cl)cc2C2C=CCC2C1c1cccc2ccccc12 (stereo not given)	/	2	/	/	/	78*
N/C(=N/OC(=O)c1cccc([N+](=O)[O-])c1)c1cccc([N+](=O)[O-])c1	3	-7	0	2	4	10
Cc1ccc2nc(-c3cccc(NS(C)(=O)=O)c3)cc(-c3ccccc3)c2c1	0	-3	33	31	1	115*
CCCC(=O)Nc1nnc(-c2ccc(Cl)s2)o1	-1	/	-5	26	3	-1
CCCn1c(=O)c(C(=O)OCC)c(O)c2cc(Br)ccc21	2	-1	-8	24	0	-1
CC(=O)Nc1ccc(OCC(O)Cn2c3ccccc3c3ccccc32)c(C)c1 (stereo not given)	0	10	11	49	1	78*
COc1ccccc1CCNC(=O)C(=O)c1cn(CC(=O)N2CCOCC2)c2ccccc12	0	2	-6	-5	5	1
Fc1ccccc1N=C1NN=C(c2ccccc2)CS1	-1	97*	67*	-174	2	47
SMILES	UPR XBP1 act	Beta cell apopt	SKKanGAS inh	Mdm2-MdmX inh	UPR CHOP act	CSC inhib
COc1ccc(-c2nn(-c3ccccc3)cc2/C=C2/SC(=S)N(CCC(=O)O)C2=O)c(C)c1	-5	5	48	13	2	85*
COC(=O)c1cc(=O)n(Cc2cccs2)c(=Nc2ccccc2)s1	4	-1	23	43	2	?
Cc1cccc(Cc2cnc(N3C(=N)SC(C)C3=O)s2)c1 (stereo not given)	-1	3	93*	34	0	56
CO[C@H]1O[C@H](CBr)[C@@H](OC(=O)c2ccccc2)[C@H](O)[C@H]1O	1	-13	-1	3	-2	-4
C1=C(CCNc2ncnc3c2[nH]c2ccccc23)CCCC1	/	130*	/	/	/	77*
O=C(O)COc1ccc(/C=N/Nc2nc(Nc3ccccc3)nc(N3CCCCC3)n2)cc1	0	-3	57*	8	2	-4
Cc1ccc(Nc2nc(N)nc(CSc3ncccn3)n2)cc1	1	-6	-2	-136	7	0
COc1cc(/C=C(\C#N)C(=O)Nc2ccccc2)ccc1OCCN1CCOCC1	-5	3	2	4	1	-44
COc1cc(/C=C/c2noc(-c3ccccc3O)n2)ccc1OC(C)=O	5	-6	-1	-219	3	103*
O=C(CCNC(=O)c1ccc(Br)cc1)Nc1ccc(S(=O)(=O)N2CCOCC2)cc1	-3	0	/	-24	0	0
O=C1C=C(c2ccc(F)cc2OCc2ccccc2)C[C@@H](c2ccc(F)cc2)C1	0	65	/	13	6	93*
O=C(Nc1ccc2c(c1)OCO2)c1c[nH]c(=O)n(-c2ccc(F)cc2)c1=O	-2	5	6	7	6	-13
O=C(NCC1COc2ccccc2O1)c1cccc(S(=O)(=O)N2CCN(c3ccccc3)CC2)c1 (stereo not given)	-3	/	/	27	4	/
COc1ccc(OCC(=O)Nc2ccc3c(c2)nc(CCN2CCN(C)CC2)n3C)cc1	-6	/	0	12	0	3
CCOc1ccc(C2=Nn3c(nnc3-c3ccccc3)SC2)cc1Cl	1	0	-5	17	4	11
COc1ccc(OCc2cc(=O)[nH]c3ccccc23)cc1	2	3	2	10	1	6
Cc1ccc(NC(=O)N2CCCC2C(=O)Nc2ccc3c(c2)OCCO3)cc1 (stereo not given)	-2	2	3	5	0	-28
COc1ccccc1C(c1c(N)n(C)c(=O)n(C)c1=O)C(C)[N+](=O)[O-] (stereo not given)	-2	-2	4	11	3	9
O=C(Nc1cc(S(=O)(=O)Nc2ccc(Cl)cc2)ccc1O)c1ccc(S(=O)(=O)N2CCCCCC2)cc1	-3	-12	13	13	-1	18
Cc1cc(C2=NNC(=Nc3ccccc3)SC2)c(C)n1C	-2	-13	3	-90	6	-13
O=C(CN1CCCC1)N1c2ccccc2Sc2ccccc21	1	-8	0	20	2	-13
COc1ccccc1OCC(O)Cn1c(=N)n(Cc2ccccc2)c2ccccc21 (stereo not given)	1	32	-1	39	-2	8
Cc1ccc2cc(CN(Cc3cccs3)C(=O)c3ccco3)c3nnnn3c2c1C	0	1	63*	14	0	1
Cc1ccc(Nc2nc(N3CCOCC3)c3ccccc3n2)cc1	9	22	-3	32	1	-9
